Data reported in paper PMC9662183 (Journal of medicinal chemistry, 2022).
“Also recorded” adds a separate entry of the source.

How the values were obtained:
[1] = system: i.c.v. Aβ1–42-injected C57BL/6 mice; experiment: Spontaneous alternation T-maze in i.c.v. Aβ1–42-injected mice; format: in vivo, mouse; conditions: for T-maze alternation rate: mouse, in vivo, po, 250 mg/kg
[2] = system: glyoxalase pathway (D-lactate); experiment: Brain D-lactate measurement; format: in vivo, mouse; conditions: wild type C57BL/6 mice, 500 mg/kg oral, multiple time points
[3] = Stability in mouse brain homogenate; format: in vitro ADME; conditions: 1 μM, 37 °C
[4] = system: glyoxalase enzyme pathway (AGE content); experiment: Brain advanced glycation endproducts; format: in vivo, mouse; conditions: i.c.v. Aβ-injected mice, 250 mg/kg oral
[5] = system: brain GSH; experiment: Quantitation of GSH in brain of i.c.v. Aβ-injected mice; format: in vivo, mouse; conditions: 250 mg/kg oral
[6] = system: GFAP and Iba1 staining; format: in vivo, mouse; conditions: i.c.v. Aβ-injected mice, 250 mg/kg oral
[7] = Conversion of prodrugs into ψ-GSH in liver homogenate; format: in vitro ADME, mouse; conditions: liver homogenates
[8] = Stability in mouse liver homogenate; format: in vitro ADME; conditions: for Half-life, tissue homogenate liver: mouse liver homogenate, 1 μM, 37 °C
[9] = Stability in simulated gastric fluid; format: in vitro ADME
How it was run: (§1)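 Test compound at 1 μM final was incubated at 37 °C in CD-1 mouse plasma, or in simulated gastric or intestinal fluid made per the USP National Formulary. Samples were taken at 0, 5, 15, 30, 60, 120 and 240 min and quenched with 3 volumes of acetonitrile/1% formic acid, then centrifuged. Prodrug and released parent were measured by HPLC-UV (Fmoc-Cl derivatization, 254 nm) and/or LC-MS/MS (MRM), and t1/2 was calculated.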

[10] = Stability in simulated intestinal fluid; format: in vitro ADME; conditions: SIF, 1 μM, 37 °C
How it was run: as §1

[11] = Conversion of prodrugs into ψ-GSH in brain homogenate; format: in vitro ADME, mouse; conditions: freshly prepared brain homogenates containing proteinase inhibitors
[12] = Stability in mouse plasma; format: in vitro ADME; conditions: mouse plasma (CD-1), 1 μM, 37 °C
How it was run: as §1

[13] = Brain and plasma distribution study in CD-1 mice; format: in vivo, mouse; conditions: CD1 mice

conversion into / release of ψ-GSH in liver homogenate [7] | conversion into / release of ψ-GSH in brain homogenate [11] | Molecule | T-maze alternation rate [1] | brain total AGE content versus Aβ1–42 group [4] | brain reduced GSH compared to the Aβ-only group [5] | Iba1 staining in dorsal hippocampus [6] | Half-life, tissue homogenate liver [8] | Half-life, plasma [12] | further results
detected | detected | N-Ethyloxycarbonyl-γ-L-Glz[-L-Cys(SCOOEt)-Gly-OH]-OH [prodrug 7] | effective in improving the alternation behavior | significantly reduced | significantly increased | significantly reduced | 1.30 h | 113.6 h | T-maze repetitive arm entries ([1]; oral treatment, 250 mg/kg once a day, Aβ-only 3.22 ± 0.27): 1.00 ± 0.31; brain D-lactate release [2]: immediate spike; Half-life, tissue homogenate brain [3]: 9.79 h; GFAP staining in dorsal hippocampus [6]: significant reduction; astrocytic and microglial reactivity (GFAP, Iba1) in dentate gyrus [6]: Mitigation; Half-life, GI tract gastric phase ([9]; SGF, 1 μM, 37 °C): 17.96 h; Half-life, GI tract intestinal phase [10]: 24.24 h
– | – | CC(=O)SC[C@H](NC(=O)NC[C@H](N)C(=O)O)C(=O)NCC(=O)O [prodrug 1, NH2-γ-L-Glz[-L-Cys(SAc)-Gly-OH]-OH] | – | – | – | – | – | – | half-life at 1 μM ([9]; simulated gastric fluid (SGF)): ~24 h
relatively higher and sustained release | relatively higher and sustained release | CCOC(=O)SC[C@H](NC(=O)NC[C@H](N)C(=O)OC1CCCC1)C(=O)NCC(=O)OC1CCCC1 [prodrug 6, NH2-γ-L-Glz[-L-Cys(SCOOEt)-Gly-OcPe]-OcPe] | – | – | – | – | – | – | major metabolite in liver homogenate incubates ([8]; liver homogenate): thiocarbonate cleavage product
– | – | NH2-γ-L-Glz[-L-Thz-Gly-OH]-OH [prodrug 4] | – | – | – | – | 115.5 h | 30.64 h | –

Molecule | conversion into / release of ψ-GSH in liver homogenate [7] | conversion into / release of ψ-GSH in brain homogenate [11] | T-maze alternation rate [1] | brain total AGE content versus Aβ1–42 group [4] | brain reduced GSH compared to the Aβ-only group [5] | Iba1 staining in dorsal hippocampus [6] | Half-life, tissue homogenate liver [8] | Half-life, plasma [12] | further results
Cl.N[C@@H](CNC(=O)N[C@@H](CS)C(=O)NCC(=O)OC1CCCC1)C(=O)OC1CCCC1 [prodrug 5, HCl.NH2-γ-L-Glz[-L-Cys(SH)-Gly-OcPe]-OcPe] | relatively higher and sustained release; also recorded: detected | relatively higher and sustained release; also recorded: detected | effective in improving the alternation behavior | significantly reduced | significantly increased | significantly reduced | – | – | plasma Cmax versus ψ-GSH ([13]; 250 mg/kg oral, comparison ψ-GSH 500 mg/kg i.p.): increased Cmax; brain levels of ψ-GSH after prodrug administration versus ψ-GSH treatment ([13]; prodrug 250 mg/kg oral vs ψ-GSH 500 mg/kg i.p.): lower than; relative brain AUC ([13]; prodrug 250 mg/kg oral, 2-6 h): 1.22 nmol·h/mg tissue
